Test results published in ChEMBL document CHEMBL1649102, “Stereochemical survey of digitoxin monosaccharides: new anticancer analogues with enhanced apoptotic activity and growth inhibitory effect on human non-small cell lung cancer cell” (ACS Med Chem Lett, 2011).
pIC50: −log10 of the molar value. The source made the active and inactive calls. The calls are words filed in the database; no cut-off is given here.

Key:
[1] = test system: DU-145; assay: Growth inhibition of human DU145 cells; assay type: functional
Procedure, shortened: (§1)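 NCI-60 cell lines grown in RPMI 1640 with 5% FBS and 2 mM L-glutamine, plated at 5,000–40,000 cells/well and preincubated 24 h. Time-zero plates were TCA-fixed. Drug was given at five concentrations (10-fold or ½-log dilutions from DMSO stock) for 48 h at 37°C. Cells were TCA-fixed, stained with SRB, and read at 515 nm. GI50 is where [(Ti−Tz)/(C−Tz)]×100 = 50.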

[2] = test system: Malme-3M; assay: Growth inhibition of human MALME-3M cells; assay type: functional; procedure, shortened: as §1
[3] = test system: SNB-19; assay: Growth inhibition of human SNB19 cells; assay type: functional
Procedure, shortened: (§2)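 NCI-60 panel SRB assay. Cells in RPMI 1640 with 5% FBS and 2 mM L-glutamine, plated at 5,000-40,000 cells/well and grown 24 h before dosing; time-zero plates TCA-fixed. Five concentrations (10-fold or ½ log dilutions, from DMSO stock) applied for 48 h at 37°C. TCA fixation (16% final for suspension cells), SRB stain, absorbance 515 nm; GI50 from net protein increase versus control.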

[4] = test system: SK-MEL-2; assay: Growth inhibition of human SK-MEL-2 cells; assay type: functional; procedure, shortened: as §1
[5] = test system: NCI-H460; assay: Induction of apoptosis human NCI-H460 cells assessed as cellular degradation at 50 nM after 12 hrs by Hoechst-33342 staining; assay type: functional
Procedure, shortened: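 NCI-H460 seeded 50,000 cells/well for 12 h, then exposed 12 h in serum-free medium (DMSO <0.1%). Stained 30 min at 37°C with 10 µg/ml Hoechst 33342 plus 20 µg/ml propidium iodide. Condensed or fragmented nuclei scored by fluorescence microscopy; apoptotic index = apoptotic/total nuclei ×100. 2 replicate wells, ≥3 runs (N = 6).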

[6] = test system: OVCAR-4; assay: Growth inhibition of human OVCAR4 cells; assay type: functional; procedure, shortened: as §1
[7] = test system: T47D; assay: Growth inhibition of human T47D cells; assay type: functional; procedure, shortened: as §2
[8] = test system: SK-OV-3; assay: Growth inhibition of human SKOV3 cells; assay type: functional; procedure, shortened: as §2
[9] = test system: A498; assay: Growth inhibition of human A498 cells; assay type: functional; procedure, shortened: as §1
[10] = test system: UACC-257; assay: Growth inhibition of human UACC257 cells; assay type: functional; procedure, shortened: as §2
[11] = test system: HL-60(TB); assay: Growth inhibition of human HL-60(TB) cells; assay type: functional; procedure, shortened: as §1
[12] = test system: OVCAR-8; assay: Growth inhibition of human OVCAR8 cells; assay type: functional; procedure, shortened: as §1
[13] = test system: NCI-H522; assay: Growth inhibition of human NCI-H522 cells; assay type: functional; procedure, shortened: as §1
[14] = test system: SF-268; assay: Growth inhibition of human SF268 cells; assay type: functional; procedure, shortened: as §1
[15] = test system: A549; assay: Growth inhibition of human A549 cells; assay type: functional; procedure, shortened: as §1
[16] = test system: HCT-116; assay: Growth inhibition of human HCT116 cells; assay type: functional; procedure, shortened: as §1
[17] = test system: TK-10; assay: Growth inhibition of human TK10 cells; assay type: functional; procedure, shortened: as §2
[18] = test system: CCRF-CEM; assay: Growth inhibition of human CCRF-CEM cells; assay type: functional; procedure, shortened: as §1
[19] = test system: M14; assay: Growth inhibition of human M14 cells; assay type: functional; procedure, shortened: as §1
[20] = test system: EKVX; assay: Growth inhibition of human EKVX cells; assay type: functional; procedure, shortened: as §1
[21] = test system: HCT-15; assay: Growth inhibition of human HCT15 cells; assay type: functional; procedure, shortened: as §1
[22] = test system: HCC 2998; assay: Growth inhibition of human HCC2998 cells; assay type: functional; procedure, shortened: as §1
[23] = test system: NCI-H322M; assay: Growth inhibition of human NCI-H322M cells; assay type: functional; procedure, shortened: as §1
[24] = test system: NCI-H23; assay: Growth inhibition of human NCI-H23 cells; assay type: functional; procedure, shortened: as §1
[25] = test system: SN12C; assay: Growth inhibition of human SN12C cells; assay type: functional; procedure, shortened: as §2
[26] = test system: SK-MEL-28; assay: Growth inhibition of human SK-MEL-28 cells; assay type: functional; procedure, shortened: as §2
[27] = test system: UO-31; assay: Growth inhibition of human UO31 cells; assay type: functional; procedure, shortened: as §2
[28] = test system: HOP-92; assay: Growth inhibition of human HOP92 cells; assay type: functional; procedure, shortened: as §1
[29] = test system: MCF7; assay: Growth inhibition of human MCF7 cells; assay type: functional; procedure, shortened: as §1
[30] = test system: CAKI-1; assay: Growth inhibition of human Caki1 cells; assay type: functional; procedure, shortened: as §1
[31] = test system: U-251; assay: Growth inhibition of human U251 cells; assay type: functional; procedure, shortened: as §2
[32] = test system: MDA-MB-435; assay: Growth inhibition of human MDA-MB-435 cells; assay type: functional; procedure, shortened: as §1
[33] = test system: NCI-H226; assay: Growth inhibition of human NCI-H226 cells; assay type: functional; procedure, shortened: as §1
[34] = test system: KM12; assay: Growth inhibition of human KM12 cells; assay type: functional; procedure, shortened: as §1
[35] = test system: NCI-H460; assay: Growth inhibition of human NCI-H460 cells; assay type: functional; procedure, shortened: as §1
[36] = test system: SW-620; assay: Growth inhibition of human SW620 cells; assay type: functional; procedure, shortened: as §2
[37] = test system: RXF 393; assay: Growth inhibition of human RXF393 cells; assay type: functional; procedure, shortened: as §1
[38] = test system: PC-3; assay: Growth inhibition of human PC3 cells; assay type: functional; procedure, shortened: as §1
[39] = test system: MDA-MB-231; assay: Growth inhibition of human MDA-MB-231 cells; assay type: functional; procedure, shortened: as §1
[40] = test system: OVCAR-5; assay: Growth inhibition of human OVCAR5 cells; assay type: functional; procedure, shortened: as §1
[41] = test system: MDA-N; assay: Growth inhibition of human MDA-N cells; assay type: functional; procedure, shortened: as §1
[42] = test system: UACC-62; assay: Growth inhibition of human UACC62 cells; assay type: functional; procedure, shortened: as §2
[43] = test system: LOX IMVI; assay: Growth inhibition of human LOXIMVI cells; assay type: functional; procedure, shortened: as §1
[44] = test system: COLO 205; assay: Growth inhibition of human COLO205 cells; assay type: functional; procedure, shortened: as §1
[45] = test system: 786-0; assay: Growth inhibition of human 786-0 cells; assay type: functional; procedure, shortened: as §1
[46] = test system: HOP-62; assay: Growth inhibition of human HOP62 cells; assay type: functional; procedure, shortened: as §1
[47] = test system: SF-539; assay: Growth inhibition of human SF539 cells; assay type: functional; procedure, shortened: as §1
[48] = test system: NCI-H460; assay: Cytotoxicity against human NCI-H460 cells assessed as cell death at 50 nM after 12 hrs by Hoechst-33342 staining and propidium iodide staining; assay type: functional, cell-based; conditions: NCI-H460, 12 h
Procedure, shortened: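 NCI-H460 cells were seeded at 50,000 cells/well for 12 h, then exposed 12 h in serum-free medium (DMSO <0.1%). Cells were stained with Hoechst 33342 (10 µg/ml) and propidium iodide (20 µg/ml) for 30 min at 37°C. Condensed or fragmented nuclei were scored by fluorescence microscopy, and apoptotic index = apoptotic/total nuclei ×100. Duplicate wells, ≥3 runs (N = 6).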

[49] = test system: SNB-75; assay: Growth inhibition of human SNB75 cells; assay type: functional; procedure, shortened: as §2
[50] = test system: MOLT-4; assay: Growth inhibition of human MOLT4 cells; assay type: functional; procedure, shortened: as §1
[51] = Growth inhibition of human NCI60 cells; assay type: functional; procedure, shortened: as §1
[52] = test system: HT-29; assay: Growth inhibition of human HT-29 cells; assay type: functional; procedure, shortened: as §1
[53] = test system: BT-549; assay: Growth inhibition of human BT549 cells; assay type: functional; procedure, shortened: as §1
[54] = test system: SK-MEL-5; assay: Growth inhibition of human SK-MEL-5 cells; assay type: functional; procedure, shortened: as §2
[55] = test system: ACHN; assay: Growth inhibition of human ACHN cells; assay type: functional; procedure, shortened: as §1
[56] = test system: K562; assay: Growth inhibition of human K562 cells; assay type: functional; procedure, shortened: as §1
[57] = test system: NCI/ADR-RES; assay: Growth inhibition of human NCI/ADR-RES cells; assay type: functional; procedure, shortened: as §1
[58] = test system: SF-295; assay: Growth inhibition of human SF295 cells; assay type: functional; procedure, shortened: as §1
[59] = Growth inhibition of human […] cells; assay type: functional; procedure, shortened: as §1
[60] = test system: IGROV-1; assay: Growth inhibition of human IGROV1 cells; assay type: functional; procedure, shortened: as §1
[61] = test system: OVCAR-3; assay: Growth inhibition of human OVCAR3 cells; assay type: functional; procedure, shortened: as §1
[62] = test system: SR; assay: Growth inhibition of human SR cells; assay type: functional; procedure, shortened: as §2
[63] = Growth inhibition of human Hs 578T cells; assay type: functional; procedure, shortened: as §1

SMILES: C[C@@H]1O[C@@H](O[C@H]2CC[C@@]3(C)[C@H](CC[C@@H]4[C@@H]3CC[C@]3(C)[C@@H](C5=CC(=O)OC5)CC[C@]43O)C2)[C@H](O)[C@H](O)[C@H]1O
- GI50 [1]: < 10 nM
- GI50 [2]: < 10 nM
- GI50 [3]: < 10 nM
- GI50 [4]: < 10 nM
- Activity [5]: Active
- Activity ([5]; record 2): 45.8%
- GI50 [6]: < 10 nM
- GI50 [7]: < 10 nM
- GI50 [8]: < 10 nM
- GI50 [9]: < 10 nM
- GI50 [10]: < 10 nM
- GI50 [11]: < 10 nM
- GI50 [12]: < 10 nM
- GI50 [13]: < 10 nM
- GI50 [14]: < 10 nM
- GI50 [15]: < 10 nM
- GI50 [16]: < 10 nM
- GI50 [17]: < 10 nM
- GI50 [18]: < 10 nM
- GI50 [19]: < 10 nM
- GI50 [20]: < 10 nM
- GI50 [21]: < 10 nM
- GI50 [22]: < 10 nM
- GI50 [23]: < 10 nM
- GI50 [24]: < 10 nM
- GI50 [25]: < 10 nM
- GI50 [26]: < 10 nM
- GI50 [27]: < 10 nM
- GI50 [28]: < 10 nM
- GI50 [29]: < 10 nM
- GI50 [30]: < 10 nM
- GI50 [31]: < 10 nM
- GI50 [32]: < 10 nM
- GI50 [33]: < 10 nM
- GI50 [34]: < 10 nM
- GI50 [35]: < 10 nM
- GI50 [36]: < 10 nM
- GI50 [37]: < 10 nM
- GI50 [38]: < 10 nM
- GI50 [39]: < 10 nM
- GI50 [40]: < 10 nM
- GI50 [41]: < 10 nM
- GI50 [42]: < 10 nM
- GI50 [43]: < 10 nM
- GI50 [44]: < 10 nM
- GI50 [45]: < 10 nM
- GI50 [46]: < 10 nM
- GI50 [47]: < 10 nM
- pIC50 [48]: 7.33
- GI50 [49]: < 10 nM
- GI50 [50]: < 10 nM
- GI50 [51]: 1 nM
- GI50 [52]: < 10 nM
- GI50 [53]: < 10 nM
- GI50 [54]: < 10 nM
- GI50 [55]: < 10 nM
- GI50 [56]: < 10 nM
- GI50 [57]: < 10 nM
- GI50 [58]: < 10 nM
- GI50 [59]: < 10 nM
- GI50 [60]: < 10 nM
- GI50 [61]: < 10 nM
- GI50 [62]: < 10 nM
- GI50 [63]: < 10 nM

SMILES: C[C@@H]1O[C@H](O[C@H]2CC[C@@]3(C)[C@H](CC[C@@H]4[C@@H]3CC[C@]3(C)[C@@H](C5=CC(=O)OC5)CC[C@]43O)C2)C[C@@H](O)[C@H]1O
- GI50 [51]: > 50 nM

SMILES: C[C@@H]1O[C@H](O[C@H]2CC[C@@]3(C)[C@H](CC[C@@H]4[C@@H]3CC[C@]3(C)[C@@H](C5=CC(=O)OC5)CC[C@]43O)C2)C[C@H](O)[C@H]1O
- GI50 [51]: 1 nM

SMILES: C[C@H]1O[C@H](O[C@H]2CC[C@@]3(C)[C@H](CC[C@@H]4[C@@H]3CC[C@]3(C)[C@@H](C5=CC(=O)OC5)CC[C@]43O)C2)CC[C@@H]1O
- GI50 [51]: 113 nM

SMILES: C[C@H]1O[C@@H](O[C@H]2[C@@H](O)C[C@H](O[C@H]3CC[C@@]4(C)[C@H](CC[C@@H]5[C@@H]4CC[C@]4(C)[C@@H](C6=CC(=O)OC6)CC[C@]54O)C3)O[C@@H]2C)C[C@H](O)[C@@H]1O
- GI50 [51]: 50 nM
